Measurements taken from ChEMBL document CHEMBL3734686, “Synthesis, Photophysical Properties, and Biological Evaluation of trans-Bisthioglycosylated Tetrakis(fluorophenyl)chlorin for Photodynamic Therapy” (J Med Chem, 2015).

What was measured:
Kidney = experiment: Drug uptake in BALB/c mouse kidney implanted with mouse 4T1 cells assessed per gram of tissue at 0.18 mg/kg, ip after 72 hrs by HPLC-based fluorescence analysis; format: ADME, organism-based; conditions: in vivo
Outline: (§1)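 Female BALB/c mice bearing 4T1 thigh tumours received an i.p. dose in ethanol/PEG400/H2O (2/3/5) with 0.1% DMSO, or in saline, and were kept dark until killed. Tissues were weighed (100 mg), homogenised in CH3OH/DMSO/H2O (32/8/1) and centrifuged twice at 2300×g at 4°C. Supernatants were analysed by HPLC with fluorescence detection (λex 404/λem 654 nm or λex 400/λem 666 nm). n = 3 per time point.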

[1] = Induction of reactive oxygen generation assessed as quantum yield of hydroxyl radical generation in O2 saturated PBS containing 1% DMSO under photoirradiation by spectrometry relative to control hematoporphyrin; format: physicochemical; conditions: buffer
Outline: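 Photosensitizer (1.00 µM) with HPF (2.00 µM) in PBS containing 1% DMSO, oxygenated 1 min, irradiated with 100-W halogen lamp through λ>500 nm cutoff filter at 37°C; hematoporphyrin as reference.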

Heart = experiment: Drug uptake in BALB/c mouse heart implanted with mouse 4T1 cells assessed per gram of tissue at 0.18 mg/kg, ip after 6 hrs by HPLC-based fluorescence analysis; format: ADME, organism-based; conditions: in vivo; outline: as §1
[2] = Drug uptake in BALB/c mouse small intestine implanted with mouse 4T1 cells assessed per gram of tissue at 0.18 mg/kg, ip after 6 hrs by HPLC-based fluorescence analysis; format: ADME, organism-based; conditions: in vivo
Outline: (§2)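 Female BALB/c mice with 4T1 cells (1 × 10^6 in HBSS) implanted in left rear thigh; single i.p. dose, 7 in ethanol/PEG400/H2O (2/3/5) with 0.1% DMSO, mono-L-aspartyl chlorin e6 in saline; kept dark until sacrifice. Tissues washed, frozen, homogenized in CH3OH/DMSO/H2O (32/8/1), centrifuged 2300×g; supernatant analysed by HPLC with fluorescence detection; three animals per time point.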

Urinary bladder [3] = experiment: Drug uptake in BALB/c mouse bladder implanted with mouse 4T1 cells assessed per gram of tissue at 0.18 mg/kg, ip after 6 hrs by HPLC-based fluorescence analysis; format: ADME, organism-based; conditions: in vivo; outline: as §1
[4] = Drug uptake in BALB/c mouse large intestine implanted with mouse 4T1 cells assessed per gram of tissue at 0.18 mg/kg, ip after 12 hrs by HPLC-based fluorescence analysis; format: ADME, organism-based; conditions: in vivo; outline: as §1
Spleen = experiment: Drug uptake in BALB/c mouse spleen implanted with mouse 4T1 cells assessed per gram of tissue at 0.18 mg/kg, ip after 12 hrs by HPLC-based fluorescence analysis; format: ADME, organism-based; conditions: in vivo; outline: as §2
[5] = Drug uptake in BALB/c mouse large intestine implanted with mouse 4T1 cells assessed per gram of tissue at 0.18 mg/kg, ip after 48 hrs by HPLC-based fluorescence analysis; format: ADME, organism-based; conditions: in vivo; outline: as §1
Urinary bladder [6] = experiment: Drug uptake in BALB/c mouse bladder implanted with mouse 4T1 cells assessed per gram of tissue at 0.18 mg/kg, ip after 48 hrs by HPLC-based fluorescence analysis; format: ADME, organism-based; conditions: in vivo; outline: as §1
[7] = Drug uptake in BALB/c mouse small intestine implanted with mouse 4T1 cells assessed per gram of tissue at 0.18 mg/kg, ip after 72 hrs by HPLC-based fluorescence analysis; format: ADME, organism-based; conditions: in vivo; outline: as §2

With `CN1CC2C3=N/C(=C(/c4c(F)c(F)c(S[C@@H]5O[C@H](CO)[C@@H](O)[C@H](O)[C@H]5O)c(F)c4F)C4=N/C(=C(/c5c(F)c(F)c(F)c(F)c5F)c5ccc([nH]5)/C(c5c(F)c(F)c(S[C@@H]6O[C@H](CO)[C@@H](O)[C@H](O)[C@H]6O)c(F)c5F)=C5/C=CC(=N5)C3c3c(F)c(F)c(F)c(F)c3F)C=C4)C2C1` (stereo not given in full) the Drug uptake (Kidney) was 13 ng, the Ratio [1] was 1.2 and the Drug uptake (Heart) was 24 ng/g. The Drug uptake [2] was 90 ng, the Drug uptake (Urinary bladder [3]) was 90 ng/g and the Drug uptake [4] was 41 ng. The Drug uptake (Spleen) was 55 ng, the Drug uptake [5] was 17 ng/g and the Drug uptake (Urinary bladder [6]) was 3 ng/g. For the same compound, the Drug uptake [7] was 9.8 ng/g.
